# From PubChem
# MrgX1 agonist: agonists of human MrgX1 receptor, primary screen, HEK293 cells, Fluo-4 calcium flux | Mas-related G-protein coupled receptor member X1 (Homo sapiens), Q96LB2 | Fluo-4 calcium fluorescence, agonist mode; hits give high values | B-score at 10 µM | hit rate 0.44% among 310,000;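 active means calcium response B-score plate-corrected fluorescence ratio at least 3 library SD, with starting fluorescence B-score inside 5 SD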
# Target sequence (Q96LB2 whole entry, looked up): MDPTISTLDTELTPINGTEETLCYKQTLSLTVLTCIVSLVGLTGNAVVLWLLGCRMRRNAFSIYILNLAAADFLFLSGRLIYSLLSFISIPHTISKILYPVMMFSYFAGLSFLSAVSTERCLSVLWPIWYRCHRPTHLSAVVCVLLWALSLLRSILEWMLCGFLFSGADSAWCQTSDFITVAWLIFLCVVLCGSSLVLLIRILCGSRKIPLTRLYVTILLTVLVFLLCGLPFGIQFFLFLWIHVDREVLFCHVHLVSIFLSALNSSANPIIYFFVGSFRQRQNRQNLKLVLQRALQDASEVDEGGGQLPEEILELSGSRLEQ
#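 Test system: HEK293 cells stably expressing human MrgX1 receptor; amount: 15,000 cells per well; doses: compound delivered in addition one of three; times: overnight plating before 1 h dye loading; detection: Fluo-4 NW calcium-flux fluorescence, kinetic read; read-out basis: B-scored fluorescence response ratio; controls: positive and negative controls per plate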
# RGS4 act: RGS4 potentiators or activators, primary screen, cell-based, HEK293 M3R inducible RGS4, calcium flux | carbachol calcium flux Fluo4; hits give low values | B-score at 10 µM | hit rate 0.92% among 310,000 | AID 463111, 2010;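 active means B-score of the integrated calcium signal more than 4 SD below the library mean, with starting fluorescence not abnormally high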;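 further: negative B-score means reduced calcium response which marks RGS4 activation or potentiation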
#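 Material: Inducible-RGS4 HEK293 cells carrying M3 receptor; also added: carbachol at ECmax as muscarinic agonist stimulus; incubation: compound preincubation 20 min at room temperature before agonist; signal: Fluo4-AM (2 µM) calcium-flux fluorescence, kinetic read; measure: integrated calcium ratio converted to B score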
# MrgX1 allo act: positive allosteric modulators of MrgX1, primary screen, HEK293 cells, Fluo-4 calcium flux; hit rate 0.63% among 310,000; AID 588675, 2011; FDSS; hits give high values; B-score at 10 µM;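 active means plate-corrected calcium response at least 3 library SD above typical, normal starting fluorescence, not activating the receptor alone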;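 further: compound read alongside a low EC10 to EC30 dose of BAM8-22 agonist; peak minus trough fluorescence over baseline measured at the second addition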
# RGS4 block: RGS4 inhibitors, primary screen, cell-based, HEK293 M3R inducible RGS4, calcium flux | Regulator of G-protein signaling 4 (Homo sapiens), P49798 | Fluo-4 calcium flux; hits give high values; triggered by carbachol at its EC20 | B-score at 10 µM | hit rate 0.45% among 310,000;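 active means B-score, a plate-corrected calcium signal, over three deviations above library mean, with baseline fluorescence within five deviations of library mean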;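 further: RGS4 expression induced by doxycycline in cells with stable M3 receptor; B-score is computed from the integrated fluorescence ratio over baseline after carbachol; higher B-score means a larger calcium signal and so more RGS4 inhibition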
# Target sequence (P49798 whole entry, looked up): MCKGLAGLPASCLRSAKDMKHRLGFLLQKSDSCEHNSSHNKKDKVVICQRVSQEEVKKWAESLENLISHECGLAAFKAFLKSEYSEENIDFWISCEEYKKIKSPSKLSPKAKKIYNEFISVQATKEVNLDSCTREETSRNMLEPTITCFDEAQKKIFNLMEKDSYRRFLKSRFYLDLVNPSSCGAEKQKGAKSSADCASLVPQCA
# MrgX1 antag: antagonists of human MrgX1 receptor, primary screen, HEK293 cells, Fluo-4 calcium flux. Mas-related G-protein coupled receptor member X1 (Homo sapiens), Q96LB2. BAM8-22 antagonism; hits give low values. B-score at 10 µM. hit rate 1.3% among 310,000. AID 588676, 2011;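 active means calcium-response B-score plate-corrected more than 3 library SD below zero, starting fluorescence within 5 deviations, no agonist response on first addition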;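 further: peak minus trough fluorescence over baseline after final BAM8-22 challenge near maximal dose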
# RGS4 block valid: enhanced carbachol calcium response, M3R/RGS4 cells, RGS4 inhibitor project, cell-based, validation screen, HEK293 M3R/RGS4, calcium flux; carbachol calcium Fluo-4 fluorescence; carbachol added at its EC20; 0 = buffer wells, 100 = carbachol control; shares compounds with RGS4 block; calcium response, % at 10 µM; hit rate 65% among 1,700;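 active means duplicate-averaged calcium response above the buffer-only control mean plus 5 SD of those controls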;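 further: integrated fluorescence ratio F max minus min over baseline F0; higher response in RGS4-induced cells means RGS4 inhibition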
# RGS4 uninduced: carbachol calcium response in non-induced M3R cells, confirmation, counter-screen for RGS4 inhibitor project, cell-based, HEK293 M3R; shares compounds with RGS4 block; carbachol calcium Fluo-4; submaximal (EC20) carbachol stimulus; buffer wells 0%, carbachol control wells 100%; activity (percent), % at 10 µM; hit rate 20% among 1,900; AID 493000, 2010; call rule not given here;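 further: RGS4 induction absent so cells express M3R without RGS4; higher means more calcium signal and flags a non-specific hit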
# M3R basal Ca ctr: second counter-screen for RGS4 inhibitors: non-induced cells without carbachol; shares compounds with RGS4 block; HEK293 M3R/RGS4 non-induced, Fluo-4 calcium, no carbachol; normalised: buffer wells 0%, carbachol wells 100%; calcium response (agonist-mode artifact), % at 10 µM; hit rate 22% among 1,900; AID 493001;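 active means duplicate-averaged calcium rise in uninduced cells above buffer wells' mean plus 5 SD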
# Hits are given with their value; i = inactive; nt = no result given. An excerpt weighted towards active compounds, which were near 3.5% of everything screened.
SMILES,MrgX1 agonist,RGS4 act,MrgX1 allo act,RGS4 block,MrgX1 antag,RGS4 block valid,RGS4 uninduced,M3R basal Ca ctr
C=CCNc1nnc(SC2CC(=O)N(c3ccc(OCCC)cc3)C2=O)s1 (stereo not drawn),i,i,i,i,i,i,i,i
CC(NC(=O)/C(C#N)=C/c1ccc(C(=O)O)cc1)c1ccccc1 (stereo not drawn),i,i,i,12.8,i,44.0%,39.5%,i
C=CCN(CC(=O)NC1CCCC1)C(=O)C(=O)Nc1ccc2c(c1)OCCO2,i,i,i,i,i,nt,nt,nt
O=C(NNc1nc(=O)c2cccnc2s1)c1ccccc1O,i,i,i,5.2,i,18%,i,i
COc1ccc(-n2ncc3c2CC(C)(C)CC3NC(=O)c2ccc(OC)o2)cc1 (stereo not drawn),i,i,i,i,i,nt,nt,nt
CN(C(=O)c1ccc(OC2CCN(CCc3ccccc3)CC2)cc1)C1CCOCC1,i,i,i,i,i,nt,nt,nt
CC(NC(=O)COC(=O)CCc1nc(=O)c2ccccc2n1C)c1ccccc1 (stereo not drawn),i,i,i,i,i,nt,nt,nt
CCn1c(=O)c(C(=O)CN2CCN(S(=O)(=O)c3ccc(C)cc3C)CC2)c(N)n(Cc2ccccc2)c1=O,i,i,i,i,i,nt,nt,nt
Cc1cccc(NC(=O)C2CC3CCC2C3)c1C (stereo not drawn),i,i,i,i,i,nt,nt,nt
O=C(O)COc1ccc(/C=C2/SC(=S)N(Cc3ccccc3)C2=O)cc1,i,i,i,i,i,nt,42%,i
COc1cc(C2NCCc3c2[nH]c2ccccc32)ccc1OC(C)C (stereo not drawn),i,i,i,i,i,nt,nt,nt
Cc1ccc(-c2cc(-c3ccccc3[N+](=O)[O-])[nH]n2)c(O)c1,i,i,i,i,i,nt,i,i
CCN(C(=O)COC(=O)c1ccc2c(=O)n3c(nc2c1)CCC3)C1CCS(=O)(=O)C1 (stereo not drawn),i,i,i,i,i,nt,nt,nt
NC(=S)c1cc2ccc(O)cc2oc1=O,nt,i,nt,i,nt,nt,nt,nt
O=[n+]1cc(-c2cccc3ccccc23)n([O-])c2c1CCC2,i,i,i,4.86,i,i,i,i
CCN(C#N)c1nc(NC(C)C)nc(NC(C)C)n1,i,i,i,i,i,i,i,i
CCOC(=O)C1CCN(Cc2cc(=O)oc3cc(C)ccc23)CC1,i,i,i,5.5,i,i,i,i
Cn1c(CCNC(=O)c2ccco2)nc2cc(NC(=O)c3ccccc3)ccc21,i,i,i,i,i,i,i,i
CN(CC(=O)N1CCN(Cc2ccccc2)CC1)S(=O)(=O)c1cccc2nsnc12,i,i,i,i,i,nt,nt,nt
CC(=O)Nc1ccc(C23CC4CC(CC(C4)C2)C3)cc1,i,i,i,i,i,nt,nt,nt
Cc1ccccc1C(=O)Nc1cccc(C(=O)Nc2ccccc2C(=O)O)c1,i,i,i,i,i,nt,nt,nt
Cc1csc(NC(=O)CSCC(=O)O)c1-c1nc2ccccc2s1,i,i,i,10.7,i,34.5%,50.5%,i
O=C(C1=C(O)C(=O)N(Cc2ccco2)C1c1cccc(Cl)c1)c1ccco1 (stereo not drawn),i,i,i,i,i,i,i,i
Cc1noc(NS(=O)(=O)c2ccc(N/C=C/C(=O)c3ccc(F)cc3)cc2)c1C,i,i,i,i,i,nt,i,i
Cc1ccccc1OCc1ccc(C(=O)N2CC(C)OC(C)C2)o1 (stereo not drawn),i,i,i,i,i,nt,nt,nt
SMILES,MrgX1 agonist,RGS4 act,MrgX1 allo act,RGS4 block,MrgX1 antag,RGS4 block valid,RGS4 uninduced,M3R basal Ca ctr
Cc1ccc(N=Cc2ccc(O)cc2O)cc1F,i,i,i,10,i,14%,i,13%
COc1ccc(C(=O)/C=C/c2ccccc2)c(O)c1,i,i,i,i,i,i,i,i
CCN1CCN(c2ccc(NC(=O)CCc3c(C)nc4c(-c5ccc(F)cc5)c(C)nn4c3C)cc2)CC1,i,i,i,i,i,nt,nt,nt
Cc1ccc(-c2cc(-c3ccccc3Cl)[nH]n2)c(O)c1,i,i,i,i,i,nt,nt,nt
CCCCC1=CC2=C(c3ccco3)C(=O)C(C)(OC(=O)c3ccc(OC)cc3)C(=O)C2=CN1C1CC1 (stereo not drawn),i,i,i,9.33,i,5.5%,i,i
CN(C)C=NC(=O)c1ccc(N2CCN(c3ncc(C(F)(F)F)cc3Cl)CC2)cc1,i,i,i,8.24,i,18.0%,i,i
S=c1[nH]nc(-c2ccncc2)n1/N=C/C(Cl)=C\c1ccccc1,i,i,i,9.8,i,20%,44%,i
CN(C)c1ccc(C(CNS(=O)(=O)c2ccc3ccccc3c2)N2CCOCC2)cc1 (stereo not drawn),i,i,i,5.2,i,5.0%,i,i
COC(=O)c1cc(=O)n(Cc2ccco2)c(=Nc2ccc(F)cc2)s1,i,i,i,6.1,i,15%,44%,i
Cc1cc(=O)oc2c3c(cc(OCC(=O)N[C@@H](C)C(=O)O)c12)OC(C)(C)CC3,i,i,i,i,i,nt,i,i
COc1ccc(S(=O)(=O)n2cnc3cc(C)c(C)cc32)cc1,i,i,i,i,i,nt,nt,nt
O=C(CCN1CCc2ccccc2C1)c1ccc2c(c1)OCCO2,i,i,i,6.7,i,20%,i,14%
COc1c(Cl)cc(C(=O)NCc2ccco2)cc1Cl,i,i,i,i,i,nt,nt,nt
Cc1ccc(OC[C@H](O)[C@H](C)NC(C)C)c2c1CCC2,i,nt,i,nt,i,nt,nt,nt
Cc1ccc(-c2cc(-c3ccc4c(c3)OCO4)c(C#N)c(N)n2)o1,i,i,i,8.8,i,i,i,i
COc1cc(C(=O)O)ccc1OCc1c(C)noc1C,i,i,i,i,i,nt,nt,nt
CCCC[C@@H]1CNC(=O)C(=O)N1CCc1cccc2ccccc12,i,i,i,i,i,nt,nt,nt
CC(C)C(NC(=O)c1ccccc1F)C(=O)NCc1ccccc1 (stereo not drawn),i,i,i,i,i,nt,nt,nt
